The record followed here is ChEMBL document CHEMBL1143384, “Discovery of novel inhibitors of Trypanosoma cruzi trans-sialidase from in silico screening” (Bioorg Med Chem Lett, 2009).

Calls of active or inactive are those of the source. No cut-off for these calls is given here.

Experiment [1] has as its target T1, Trans-sialidase (Trypanosoma cruzi) (UniProt Q26966).
T1 sequence (whole entry): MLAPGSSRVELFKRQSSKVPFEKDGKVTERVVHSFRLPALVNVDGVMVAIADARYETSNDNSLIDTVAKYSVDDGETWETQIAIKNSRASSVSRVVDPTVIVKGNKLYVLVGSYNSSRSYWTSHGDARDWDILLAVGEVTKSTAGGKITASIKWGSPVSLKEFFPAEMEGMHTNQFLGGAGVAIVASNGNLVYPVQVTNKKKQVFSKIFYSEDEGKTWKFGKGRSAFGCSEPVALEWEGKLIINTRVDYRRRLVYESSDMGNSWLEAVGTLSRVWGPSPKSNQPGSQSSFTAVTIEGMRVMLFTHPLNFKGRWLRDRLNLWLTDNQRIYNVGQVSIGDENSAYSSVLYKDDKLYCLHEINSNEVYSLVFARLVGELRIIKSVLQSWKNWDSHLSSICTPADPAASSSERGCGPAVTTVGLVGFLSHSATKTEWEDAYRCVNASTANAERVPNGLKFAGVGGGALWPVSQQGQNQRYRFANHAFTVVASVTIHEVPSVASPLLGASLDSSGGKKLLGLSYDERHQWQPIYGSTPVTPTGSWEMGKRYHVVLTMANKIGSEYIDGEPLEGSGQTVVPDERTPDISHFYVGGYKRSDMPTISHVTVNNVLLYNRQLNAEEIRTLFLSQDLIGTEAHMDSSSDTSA
Description: Inhibition of Trypanosoma cruzi trans-Sialidase at 1 mM by MuNANA assay. In short, it runs like this: (§1)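 Recombinant TcTS in a continuous fluorimetric assay in 96-well format, with 4-methylumbelliferyl sialoside (MuNANA) as substrate, following sialic acid hydrolysis. Compounds were first screened at 1 mM, or at the highest concentration their solubility allowed, in triplicate. IC50 was then determined in the same assay for compounds inhibiting more than 50%.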

The target in experiment [2] is T2, Trans-sialidase (Trypanosoma cruzi, UniProt Q26966).
T2 sequence (Q26966 whole entry): T1 sequence (whole entry)
Description: Inhibition of Trypanosoma cruzi trans-Sialidase by TIA assay. In a few lines:
(§2)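 Trans-sialidase inhibition assay (TIA), which measures sialic acid transfer from sialyllactose as donor to 14C-radiolabelled lactose as acceptor.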

Experiment [3] has as its target T2, Trans-sialidase. As to the kind of experiment: Inhibition of Trypanosoma cruzi trans-Sialidase by MuNANA assay. In a few lines: as §1
Experiment [4] deals with T1, Trans-sialidase (Trypanosoma cruzi). As to the kind of experiment: Inhibition of Trypanosoma cruzi trans-Sialidase at 0.5 mM by MuNANA assay. In a few lines: as §1
For experiment [5] the target is unchanged. As to the kind of experiment: Inhibition of Trypanosoma cruzi trans-Sialidase at 1 mM by TIA assay. In short, it runs like this: as §2
In experiment [6] the target is T2, Trans-sialidase. Description: Inhibition of Trypanosoma cruzi trans-Sialidase. In short, it runs like this: as §1
Experiment [7] deals with T1, Trans-sialidase (Trypanosoma cruzi). As to the kind of experiment: Inhibition of Trypanosoma cruzi trans-Sialidase at 0.01 mM by MuNANA assay. In a few lines: as §1
The target is the same in experiment [8]. Description: Inhibition of Trypanosoma cruzi trans-Sialidase at 0.05 mM by MuNANA assay. In short, it runs like this: as §1
The target is the same in experiment [9]. As to the kind of experiment: Inhibition of Trypanosoma cruzi trans-Sialidase at 0.1 mM by MuNANA assay. In short, it runs like this:
as §1

The target is the same in experiment [10]. As to the kind of experiment: Inhibition of Trypanosoma cruzi trans-Sialidase at 0.025 mM by MuNANA assay. In short, it runs like this:
as §1

Experiment [11] shares this target. Description: Inhibition of Trypanosoma cruzi trans-Sialidase at 0.125 mM by MuNANA assay. In a few lines: as §1

With `CC(C)Oc1ccccc1/C=C(\CC(=O)O)c1nc2ccccc2s1`, in experiment [1], the inhibition (commonly the relative decrease from the control value, in per cent) worked out at 92%. The IC50 (in general, the concentration that inhibits the measured activity by half) was 290 µM against Trans-sialidase [2] and 150 µM on Trans-sialidase [3].
On to `COc1ccc(/C=C(\CC(=O)O)c2nc3ccccc3s2)cc1OC`, for which the inhibition in experiment [4] was 84%. In addition, half-maximal inhibition against Trans-sialidase [3] (IC50) was put at 180 µM.
As to `O=C(O)C/C(=C\c1cccc(C(F)(F)F)c1)c1nc2ccccc2s1`, the inhibition in experiment [1] turned out to be 92%. Moreover, half-maximal inhibition against Trans-sialidase [3] (IC50) was put at 150 µM.
In [1], `COC(=O)c1ccc(Oc2ccc(C(F)(F)F)cc2NC(=O)c2ccccc2C(=O)O)s1` displayed an inhibition of 21%.
`COc1cccc(CNC(=O)Cc2c(C(=O)O)[nH]c3ccc(Cl)cc23)c1` had an inhibition in experiment [4] of 57%.
In experiment [1], `O=C(O)C/C(=C\c1cccc(F)c1)c1nc2ccccc2s1` had an inhibition of 94%. Half-maximal inhibition against Trans-sialidase [3] (IC50) required 120 µM.
Turning to `CC(=O)c1sccc1NC(=O)c1ccccc1C(=O)O`, the inhibition in experiment [1] came out at 79%; in experiment [5], 32%. This molecule also displayed an IC50 on Trans-sialidase [3] of 290 µM.
In turn, `COc1ccc(C(CC(=O)O)NC(=O)COc2cc(C)ccc2C)cc1OC` (stereo unspecified) returned an inhibition in experiment [1] of 30%.
Consider `CC(=O)Nc1ccc(C(=O)O)nc1N`, for which inhibition at Trans-sialidase [6] was half-maximal at 440 µM (IC50).
In the case of `CCCOC(=O)c1c(NC(=O)C2CCCCC2C(=O)O)sc(C)c1C` (stereo unspecified), in [1], the inhibition came to 87%. This molecule also had an IC50 against Trans-sialidase [3] of 210 µM.
On to `Cc1ccc(C)c(/C=C(\CC(=O)O)c2nc3ccccc3s2)c1`, for which the inhibition in [1] worked out at 91%. This molecule also had an IC50 at Trans-sialidase [3] of 120 µM.
In the case of `CCOP(=O)(O)C1=C[C@H](O)[C@@H](NC(C)=O)[C@H](OCCO)C1`, it took 5000 µM to reach half-maximal inhibition at Trans-sialidase [6] (IC50).
Consider `CCOc1ccccc1/C=C(\CC(=O)O)c1nc2ccccc2s1`, for which, in experiment [1], the inhibition was 90%. The IC50 at Trans-sialidase [2] came to 420 µM; at Trans-sialidase [3] it was 160 µM.
Regarding `O=c1[nH]c(O)c(C(c2ccc3c(c2)CN2CCOCC2O3)c2c(O)[nH]c(=O)[nH]c2=O)c(=O)[nH]1` (stereo unspecified), the inhibition in experiment [4] worked out at 28%.
Turning to `CCn1nc(NS(=O)(=O)c2ccc(C)cc2)c2cc3cc(C)ccc3nc21`, the outcome in experiment [7] was inactive.
On to `COc1ccc(NC(=O)CC2(CC(=O)O)CCCCC2)cc1OC`, for which the result in [1] was inactive.
For `COc1ccc(CC(=O)Nc2ccc(S(=O)(=O)Nc3nc(C)cc(C)n3)cc2)cc1`, in [4], the inhibition turned out to be 42%.
`CC1(C)SC2c3ccccc3C(=O)N2C1C(=O)NC(Cc1c[nH]c2ccccc12)C(=O)O` (stereo unspecified) gave an inhibition in [1] of 23%.
Consider `COCCNC(=O)c1ccc(NS(=O)(=O)c2cc(Cl)sc2Cl)cc1`, for which, in [1], the inhibition was found to be 50%.
With `Cc1c(NS(=O)(=O)c2cccc(C(=O)NCc3ccncc3)c2)c(=O)n(-c2ccccc2)n1C`, the inhibition in experiment [1] is 23%.
As for `CC(=O)c1sc(C(C)(C)C)cc1NC(=O)c1ccccc1C(=O)O`, in [1], the inhibition turned out to be 84%. Also, the midpoint of inhibition against Trans-sialidase [3], the IC50, lay at 270 µM.
Consider `OC[C@H]1O[C@@H](O[C@@H]2[C@@H](CO)O[C@](O)(CO)[C@H]2O)[C@H](O)[C@@H](O)[C@H]1O` [LACTULOSE], for which the IC50 against Trans-sialidase [6] was 570 µM.
`COc1ccc(Nc2nc3ccccc3nc2NS(=O)(=O)c2ccc(NC(C)=O)cc2)c(OC)c1`: the inhibition in experiment [8] came to 32%.
Consider `O=C(O)CC(C(=O)Nc1cc(C(F)(F)F)cc(C(F)(F)F)c1)C1=CCCCC1` (stereo unspecified), for which the inhibition in [1] is 32%.
For the molecule `COc1cccc(/C=C(\CC(=O)O)c2nc3ccccc3s2)c1`, the inhibition in experiment [1] was determined as 91%. Further, the IC50 at Trans-sialidase [3] was 310 µM.
`COc1cc(C2C(C(=O)c3ccc4c(c3)OCCO4)=C(O)C(=O)N2CCCN(C)C)cc(OC)c1OC` (stereo unspecified) yielded an inhibition in experiment [4] of 41%.
For the molecule `CC(=O)N[C@H]1[C@H]([C@H](O)[C@H](O)CO)OC(C(=O)O)=C[C@@H]1O` [NEU5AC2EN], the affinity on Trans-sialidase [6] corresponds to a Ki of 12300 µM.
`O=C(O)C1CC=C(Cl)CC1C(=O)NCC1OCCc2ccccc21` (stereo unspecified) showed an inhibition in [1] of 26%.
With `Cc1ncc(COP(=O)(O)O)c(C=O)c1O` [PYRIDOXAL PHOSPHATE ANHYDROUS], the Ki (usually the dissociation constant of the complex between target and ligand, obtained from inhibition or displacement) at Trans-sialidase [6] came to 7300 µM.
The molecule `O=C(O)c1ccccc1C(=O)NCCCc1c(C(=O)O)[nH]c2cc3c(cc12)OCCO3` showed an inhibition in [1] of 36%.
As to `O=C(O)C/C(=C\c1cccc(O)c1)c1nc2ccccc2s1`, on Trans-sialidase [2], the midpoint of inhibition, the IC50, lay at 520 µM. In experiment [9], this molecule came in with an inhibition of 30%.
In the case of `CC(=O)N[C@H]1C(O)CC(P(=O)(O)CCO[C@H]2[C@@H](O)[C@@H](CO)OC(O)[C@@H]2O)=C[C@@H]1O` (single isomer, unassigned), half-maximal inhibition on Trans-sialidase [6] (IC50) required 1500 µM.
For `CC(=O)Nc1ccc(S(=O)(=O)Nc2nc3n(n2)C(c2ccc(Cl)cc2)C=C(c2ccccc2)N3)cc1` (stereo unspecified), the outcome in experiment [10] was inactive.
Molecule `CC(=O)Nc1ccc(S(=O)(=O)Nc2nc(-c3ccccc3)c(-c3ccccc3)o2)cc1` yielded an inhibition in experiment [11] of 22%.
On to `Cc1ccc(S(=O)(=O)Nc2nnc(SCC(=O)Nc3ccc4c(c3)OCO4)s2)cc1`, for which the inhibition in experiment [1] was 82%. For the same molecule, the midpoint of inhibition against Trans-sialidase [3], the IC50, lay at 280 µM.
Consider `CC(=O)Nc1ccc(C(=O)O)cc1CO`, for which the IC50 at Trans-sialidase [6] was 540 µM.
